This is an account of results in publication PMC3575752 (Journal of nuclear medicine : official publication, Society …, 2009).

One data set deals with purified PSMA (Homo sapiens, UniProt Q04609). The experiment in a line: HPLC-based PSMA inhibition IC50 assay. The format is biochemical. Particulars: read-out: IC50, PSMA inhibition; PABGgG 1 μM, 15 min, 37°C, Tris pH 7.4. An outline of the steps: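 Purified PSMA diluted in 50 mM Tris pH 7.4 with 1% Triton X-100 to give 15–20% uninhibited conversion. […] Shaken 15 min at 37°C, then quenched with 2% TFA in methanol and buffered with 0.1 M K2HPO4. After centrifugation, supernatant product measured by HPLC; IC50 calculated.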
Sequence of purified PSMA (Q04609 whole entry): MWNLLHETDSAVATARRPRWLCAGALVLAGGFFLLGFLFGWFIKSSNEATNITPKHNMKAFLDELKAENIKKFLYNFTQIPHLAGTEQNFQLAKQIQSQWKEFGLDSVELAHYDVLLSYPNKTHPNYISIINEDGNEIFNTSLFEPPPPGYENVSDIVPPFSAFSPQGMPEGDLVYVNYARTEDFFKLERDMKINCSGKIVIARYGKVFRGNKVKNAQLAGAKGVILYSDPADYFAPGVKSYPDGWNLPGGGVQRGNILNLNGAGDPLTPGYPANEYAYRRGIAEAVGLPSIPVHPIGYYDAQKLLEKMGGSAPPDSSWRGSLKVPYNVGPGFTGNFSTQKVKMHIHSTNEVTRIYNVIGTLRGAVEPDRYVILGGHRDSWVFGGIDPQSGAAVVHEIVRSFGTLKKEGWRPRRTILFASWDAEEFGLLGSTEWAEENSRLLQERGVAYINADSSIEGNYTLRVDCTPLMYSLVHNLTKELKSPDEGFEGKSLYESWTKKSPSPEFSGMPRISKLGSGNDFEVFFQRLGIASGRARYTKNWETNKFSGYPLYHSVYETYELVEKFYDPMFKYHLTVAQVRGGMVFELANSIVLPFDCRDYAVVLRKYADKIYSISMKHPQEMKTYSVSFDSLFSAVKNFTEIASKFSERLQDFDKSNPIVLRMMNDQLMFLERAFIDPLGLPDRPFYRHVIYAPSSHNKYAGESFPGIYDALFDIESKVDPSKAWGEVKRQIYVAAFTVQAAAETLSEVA

For data set [1], the system named is PC-3 PSMA− tumor xenografts. Briefly: microPET/CT imaging of PC-3. The class given is in vivo, male NCr nude mice. The settings on record: PC-3 PSMA− xenograft, 2 h post-injection. The gist of the method:
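PC-3-xenograft male NCr nude mice (tumours 5–10 mm, 1–2 wk after subcutaneous inoculation) anaesthetised with isoflurane. Tail-vein 18F tracer, 3,700–7,400 kBq (100–200 μCi). MicroPET/CT, 10-min scans at 0, 1 and 2 h. List-mode data, 2D OSEM reconstruction.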

In data set [2] the test system is LNCaP PSMA+ tumor xenografts. The experiment in a line: microPET/CT imaging of LNCaP. The class given is in vivo, male NCr nude mice. Particulars: 1 mg nonradioactive (2) 1 h before tracer, 120 min after injection. The gist of the method: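 LNCaP-xenograft male nude mice (tumours 5–10 mm) under isoflurane were pretreated with 1 mg unlabelled analogue in 200 μL Tris buffer. One hour later they received tail-vein 18F tracer (3,700–7,400 kBq). MicroPET/CT, 10-min acquisitions at 0, 1 and 2 h, list mode, 2D OSEM reconstruction.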

Data set [3] relates to PC-3 PSMA− tumor xenografts. The experiment in a line: Ex vivo biodistribution in mice bearing PC-3. Further details: species or system male NCr nude mice. The gist of the method: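 Male NCr nude mice with subcutaneous right-shoulder PC-3 xenografts (cells in serum-free medium; tumours 5–10 mm, 1–2 wk). 18F tracer, 3,700–7,400 kBq, by tail vein under isoflurane. Euthanised after 2 h imaging. Cardiac blood, major organs (including kidney) and tumour weighed and γ-counted. %ID/g from known-activity standards. n = 3; one-tailed t test, unequal variance.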

On to `O=C(O)CC[C@H](NP(=O)(O)OC[C@H](NC(=O)CC[C@H](NC(=O)c1ccc(F)cc1)C(=O)O)C(=O)O)C(=O)O` [compound 2, S-2-((2-(S-4-(4-Fluorobenzamido)-4-Carboxybutanamido)-S-2-Carboxyethoxy) Hydroxyphosphorylamino)-Pentanedioic Acid], for which the IC50 – broadly, the midpoint of a concentration-inhibition curve – at purified PSMA was found to be 0.68 nM.
Turning to `O=C(O)CC[C@H](NP(=O)(O)OC[C@H](NC(=O)CC[C@H](NC(=O)c1ccc([18F])cc1)C(=O)O)C(=O)O)C(=O)O` [compound 3, ^18F-S-2-((2-(S-4-(4-Fluorobenzamido)-4-Carboxybutanamido)-S-2-Carboxyethoxy) Hydroxyphosphoryl-Amino)-Pentanedioic Acid], in data set [1], the PET tumor signal entry is on record as “no detectable tumor signal”. In addition, in data set [2], the “PET tumor uptake after blocking” value is “substantial decrease in tumor uptake”. The “tumor uptake in PSMA− control” value in data set [3] (PC-3 tumor, 2 h post-injection) amounted to 0.32 ± 0.14 %ID/g. In data set [3] (PSMA− (PC-3) model, 2 h), the kidney uptake is 2.83 ± 0.9 %ID/g.
